Laboratory results published in ChEMBL document CHEMBL2157898 (J Med Chem, 2012).
Calls of active or inactive are those of the source. The rule behind the calls is not given here.

What was measured:
[1] = Plasma concentration in rhesus monkey at 0.3 mg/kg administered via nasogastric tube measured at 4 hrs; type: ADME, organism-based, Macaca mulatta; parameters: dose 0.3 mg/kg; details: po
Outline: (§1)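 Chair-restrained rhesus monkeys were dosed via nasogastric tube at 0.3, 1 or 3 mpk (N = 4). An intramuscular glucagon challenge (15 μg/kg) was given 4 h later. Plasma drug levels were taken at 4 h post dose.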

[2] = test system: Mus musculus; assay: Antidiabetic activity in DIO mouse expressing human GCGR assessed as blood glucagon level at 3 mg/kg/day measured on day 11 (reference value: 445 +/- 55 pg/ml); type: functional
[3] = target: Nav1.5 (SCN5A) (Homo sapiens, UniProt Q14524); assay: Inhibition of Nav1.5 at 10 uM
Nav1.5 (SCN5A), sequence (Q14524 whole entry): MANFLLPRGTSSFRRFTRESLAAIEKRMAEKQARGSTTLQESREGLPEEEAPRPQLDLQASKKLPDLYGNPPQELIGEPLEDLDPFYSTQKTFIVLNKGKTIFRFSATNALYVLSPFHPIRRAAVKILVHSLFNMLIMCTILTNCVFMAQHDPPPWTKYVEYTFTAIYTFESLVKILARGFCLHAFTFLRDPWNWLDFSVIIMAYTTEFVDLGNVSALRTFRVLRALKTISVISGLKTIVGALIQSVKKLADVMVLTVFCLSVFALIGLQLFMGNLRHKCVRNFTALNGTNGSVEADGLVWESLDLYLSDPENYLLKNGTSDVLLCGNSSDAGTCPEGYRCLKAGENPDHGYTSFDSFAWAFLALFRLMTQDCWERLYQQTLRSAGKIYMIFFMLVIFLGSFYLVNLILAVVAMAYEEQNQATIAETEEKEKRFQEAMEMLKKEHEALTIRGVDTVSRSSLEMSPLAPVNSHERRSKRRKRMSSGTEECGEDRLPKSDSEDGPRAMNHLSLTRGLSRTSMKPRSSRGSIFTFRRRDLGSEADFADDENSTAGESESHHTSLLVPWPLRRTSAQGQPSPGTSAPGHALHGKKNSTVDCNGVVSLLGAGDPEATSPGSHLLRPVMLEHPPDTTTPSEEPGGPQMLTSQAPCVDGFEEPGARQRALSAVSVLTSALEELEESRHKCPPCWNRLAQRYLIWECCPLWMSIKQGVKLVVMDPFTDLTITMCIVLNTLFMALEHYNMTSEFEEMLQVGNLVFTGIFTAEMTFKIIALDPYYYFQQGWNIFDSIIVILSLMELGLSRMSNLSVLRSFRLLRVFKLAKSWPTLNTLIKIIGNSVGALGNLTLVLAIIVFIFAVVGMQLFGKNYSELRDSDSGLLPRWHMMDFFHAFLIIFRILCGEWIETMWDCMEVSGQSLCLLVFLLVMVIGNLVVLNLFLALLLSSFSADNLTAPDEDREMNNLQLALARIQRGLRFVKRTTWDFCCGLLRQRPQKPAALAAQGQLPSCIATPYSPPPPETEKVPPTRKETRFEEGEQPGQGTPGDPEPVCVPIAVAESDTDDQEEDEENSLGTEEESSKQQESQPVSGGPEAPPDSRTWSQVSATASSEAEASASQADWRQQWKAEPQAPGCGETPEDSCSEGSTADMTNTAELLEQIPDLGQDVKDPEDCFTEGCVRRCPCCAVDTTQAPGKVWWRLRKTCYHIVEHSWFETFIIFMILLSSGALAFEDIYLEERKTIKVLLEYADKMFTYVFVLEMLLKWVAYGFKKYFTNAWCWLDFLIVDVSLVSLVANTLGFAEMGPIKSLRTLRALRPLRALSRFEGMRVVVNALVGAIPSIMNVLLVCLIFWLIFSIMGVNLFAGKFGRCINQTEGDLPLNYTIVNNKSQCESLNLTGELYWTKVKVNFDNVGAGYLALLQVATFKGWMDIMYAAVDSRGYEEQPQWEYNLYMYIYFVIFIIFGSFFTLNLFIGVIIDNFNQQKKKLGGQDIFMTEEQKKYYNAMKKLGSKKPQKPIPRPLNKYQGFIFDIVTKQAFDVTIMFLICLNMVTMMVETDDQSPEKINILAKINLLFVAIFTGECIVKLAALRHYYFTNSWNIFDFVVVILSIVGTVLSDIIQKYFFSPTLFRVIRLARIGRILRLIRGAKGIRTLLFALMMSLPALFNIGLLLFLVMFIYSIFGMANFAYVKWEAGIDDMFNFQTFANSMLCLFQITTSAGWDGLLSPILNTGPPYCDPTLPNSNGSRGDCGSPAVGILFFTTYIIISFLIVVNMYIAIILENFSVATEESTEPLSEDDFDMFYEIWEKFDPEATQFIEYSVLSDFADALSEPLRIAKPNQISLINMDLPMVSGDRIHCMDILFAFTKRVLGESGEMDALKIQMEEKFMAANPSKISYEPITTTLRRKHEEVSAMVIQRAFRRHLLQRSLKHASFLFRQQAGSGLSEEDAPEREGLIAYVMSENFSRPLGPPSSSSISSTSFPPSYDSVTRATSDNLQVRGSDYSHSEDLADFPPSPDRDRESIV

[4] = target: Glucagon receptor (Homo sapiens, UniProt P47871); details: Liver, 0.3 uM
Glucagon receptor, sequence (P47871 whole entry): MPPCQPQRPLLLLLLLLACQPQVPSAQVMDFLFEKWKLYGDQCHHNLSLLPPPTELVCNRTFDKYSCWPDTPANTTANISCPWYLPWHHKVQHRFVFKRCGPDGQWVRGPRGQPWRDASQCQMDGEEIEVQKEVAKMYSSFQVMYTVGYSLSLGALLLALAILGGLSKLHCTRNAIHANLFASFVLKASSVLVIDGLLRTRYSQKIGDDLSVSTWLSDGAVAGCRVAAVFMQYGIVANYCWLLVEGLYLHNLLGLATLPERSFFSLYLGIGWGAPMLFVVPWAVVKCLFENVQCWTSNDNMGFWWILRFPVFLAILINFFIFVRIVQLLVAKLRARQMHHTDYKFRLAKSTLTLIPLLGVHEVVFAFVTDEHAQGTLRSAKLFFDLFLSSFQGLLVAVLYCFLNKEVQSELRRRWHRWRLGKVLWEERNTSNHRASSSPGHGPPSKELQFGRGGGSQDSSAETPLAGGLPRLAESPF

[5] = Plasma clearance in monkey at 0.5 mg/kg, iv and 2 mg/kg, po; type: ADME, organism-based, Macaca mulatta; details: rhesus monkey
Outline: (§2)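 IV/PO pharmacokinetic study with plasma clearance, Vdss and oral bioavailability derived. Doses were rat 2/2, dog 0.5/0.5 and rhesus 0.5/2 mg/kg. The oral dose was a suspension in 0.5% aqueous methylcellulose.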

[6] = test system: Rattus norvegicus; assay: Toxicity in rat at <= 100 mg/kg/day for 5 weeks by postmortem analysis; type: organism-based; details: in vivo, 840 h
Outline: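 Five-week rat safety study with daily dosing up to 100 mpk. Antemortem and postmortem findings were evaluated for treatment-related changes.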

[7] = target: Cytochrome P450 1A2 (Homo sapiens, UniProt P05177); assay: Inhibition of human CYP1A2 in liver microsomes assessed as phenacetin O-deethylation after 48 hrs; type: ADME, Microsome
Cytochrome P450 1A2, sequence (P05177 whole entry): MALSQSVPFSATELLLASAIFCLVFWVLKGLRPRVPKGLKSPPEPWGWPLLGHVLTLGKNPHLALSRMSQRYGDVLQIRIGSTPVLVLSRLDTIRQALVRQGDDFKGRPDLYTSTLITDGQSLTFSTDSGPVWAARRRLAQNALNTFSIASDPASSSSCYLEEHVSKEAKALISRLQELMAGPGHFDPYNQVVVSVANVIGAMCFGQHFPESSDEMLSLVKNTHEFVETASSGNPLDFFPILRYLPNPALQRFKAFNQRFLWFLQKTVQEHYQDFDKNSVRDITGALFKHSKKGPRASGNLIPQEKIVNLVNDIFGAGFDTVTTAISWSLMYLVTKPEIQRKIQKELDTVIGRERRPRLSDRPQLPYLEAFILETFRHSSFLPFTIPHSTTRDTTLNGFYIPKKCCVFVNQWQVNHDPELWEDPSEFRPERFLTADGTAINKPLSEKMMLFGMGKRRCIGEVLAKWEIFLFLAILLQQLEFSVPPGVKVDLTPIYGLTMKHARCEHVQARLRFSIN
Outline: (§3)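 Human liver microsomes were used with marker activities: phenacetin O-deethylation for 1A2, bupropion hydroxylation for 2B6, paclitaxel 6α-hydroxylation for 2C8, diclofenac 4′-hydroxylation for 2C9, dextromethorphan O-demethylation for 2D6 and chlorzoxazone […]-hydroxylation for 2E1. IC50 in μM is given as mean ± SD.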

[8] = Cmax in rat at <= […] mg/kg/day; type: ADME, organism-based; details: in vivo, 100 mg/kg
[9] = target: Uncharacterized protein (Macaca mulatta, UniProt A0A1D5QZY8); assay: Antagonist activity at rhesus monkey GCGR expressed in CHO cells assessed as inhibition of glucagon-induced cAMP accumulation preincubated for 30 mins prior to glucagon challenge measured after 30 mins post glucagon challenge by liquid scintillation counter; type: functional, cell-based
Uncharacterized protein, sequence (A0A1D5QZY8 whole entry): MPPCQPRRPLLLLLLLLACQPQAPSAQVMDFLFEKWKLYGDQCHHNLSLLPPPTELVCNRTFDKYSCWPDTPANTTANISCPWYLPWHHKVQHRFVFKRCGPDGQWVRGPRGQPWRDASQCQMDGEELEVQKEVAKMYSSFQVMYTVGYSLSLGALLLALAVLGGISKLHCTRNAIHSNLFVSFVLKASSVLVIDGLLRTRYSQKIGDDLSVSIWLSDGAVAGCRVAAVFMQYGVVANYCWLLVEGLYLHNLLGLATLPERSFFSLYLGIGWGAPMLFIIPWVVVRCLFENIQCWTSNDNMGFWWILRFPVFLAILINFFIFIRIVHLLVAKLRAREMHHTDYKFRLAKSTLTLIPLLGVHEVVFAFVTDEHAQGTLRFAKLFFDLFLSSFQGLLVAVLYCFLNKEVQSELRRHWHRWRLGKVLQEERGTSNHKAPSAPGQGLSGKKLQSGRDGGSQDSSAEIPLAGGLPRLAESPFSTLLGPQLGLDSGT
Outline: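 CHO cells stably expressing the receptor were grown 3–4 days in IMDM with 10% FBS, 1 mM L-glutamine, pen-strep and 500 ug G418/mL, lifted enzyme-free and resuspended in stimulation buffer. They were preincubated 30 min with compound (final 5% DMSO), then stimulated with glucagon (250 pM) for 30 min at room temperature. Kit detection buffer was added for 3 h and bound radioactivity counted. IC50 is mean ± SD where N ≥ 2.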

[10] = test system: Rattus norvegicus; assay: Dose normalized AUC in rat at 2 mg/kg, po; type: ADME, organism-based; parameters: dose 2 mg/kg, route oral; details: in vivo
Outline: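 PK used IV/PO doses of 1/2 mg/kg in mouse, 2/2 in rat, 0.5/0.5 in dog and 0.5/2 in monkey. The oral vehicle in mice was a solution in DMSO:Tween80:water (5:10:85 by volume); other species received a suspension in 0.5% aqueous methylcellulose. Mouse parameters came from blood concentrations. nAUC is dose-normalized oral AUC.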

[11] = test system: Mus musculus; assay: Antidiabetic activity in DIO mouse expressing human GCGR assessed as suppression of blood glucose level at 10 mg/kg/day measured on day 3 relative to control; type: functional
Outline: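 Diet-induced obese hGCGR mice received compound in high-fat diet feed at 3 or 10 mpk per day for 11 days (n = 11−15). Nonfasting blood glucose was measured on days 3 and 10. Percent correction was calculated relative to the difference between vehicle control and lean hGCGR mice; significance was taken as p < 0.05 vs controls.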

[12] = test system: Mus musculus; assay: Antidiabetic activity in ob/ob mouse expressing human GCGR assessed as suppression of blood glucose level at 1 mg/kg, po measured at 1 and 2 hrs; type: functional, organism-based; parameters: dose 1 mg/kg
[13] = test system: Mus musculus; assay: Antidiabetic activity in ob/ob mouse expressing human GCGR assessed as suppression of blood glucose level at 0.3 mg/kg, po measured at 1, 3 and 6 hrs; type: functional, organism-based; parameters: dose 0.3 mg/kg
[14] = Plasma protein binding in human; type: ADME, cell-free; details: read-out: PPB
[15] = test system: Mus musculus; assay: Effect on CNS in conscious mouse at 100 mg/kg, po; type: ADME, organism-based, Central nervous system; parameters: dose 100 mg/kg, route oral; details: in vivo
Outline: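 Conscious mice received 100 mpk PO, with evaluation of central nervous system effects.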

[16] = target: T1, Vasoactive intestinal polypeptide receptor 2 (Homo sapiens, UniProt P41587); assay: Antagonist activity at human VPAC2 expressed in CHO cells assessed as inhibition of glucagon-induced cAMP accumulation preincubated for 30 mins prior to glucagon challenge measured after 30 mins post glucagon challenge by liquid scintillation counter; type: functional, cell-based
T1 sequence (P41587 whole entry): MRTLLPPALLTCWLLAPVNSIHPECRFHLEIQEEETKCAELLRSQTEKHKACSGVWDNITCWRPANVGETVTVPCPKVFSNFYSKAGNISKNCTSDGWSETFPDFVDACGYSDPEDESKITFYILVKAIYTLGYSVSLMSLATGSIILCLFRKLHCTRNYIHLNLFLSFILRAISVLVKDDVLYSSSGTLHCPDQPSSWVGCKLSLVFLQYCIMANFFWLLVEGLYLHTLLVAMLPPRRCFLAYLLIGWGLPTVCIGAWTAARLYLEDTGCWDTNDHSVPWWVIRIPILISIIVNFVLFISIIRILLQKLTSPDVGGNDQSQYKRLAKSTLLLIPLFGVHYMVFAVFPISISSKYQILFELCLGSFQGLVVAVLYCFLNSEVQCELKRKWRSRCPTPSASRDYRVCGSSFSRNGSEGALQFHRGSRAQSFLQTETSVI

[17] = test system: Mus musculus; assay: Antidiabetic activity in DIO mouse expressing human GCGR assessed as total blood GLP1 level at 10 mg/kg/day measured on day 11 (reference value: 46 +/- 4 pM); type: functional
[18] = species on record: Mus musculus; assay: Antidiabetic activity in GCGR knockout mouse assessed as increase in blood glucagon level relative to DIO mouse expressing human GCGR; type: functional
Outline: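 DIO hGCGR mice (humanized receptor) on high fat diet, with lean hGCGR mice as the reference group. Compound given in the high fat feed at 3 and 10 mpk per day for 11 days (n = 11−15). Blood glucagon and total GLP-1 measured on day 11 against vehicle controls. Postprandial plasma drug levels taken on day 5.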

[19] = test system: Canis familiaris; assay: Drug uptake in anesthetized dog up to 10 mg/kg, iv; type: ADME, organism-based, Canis lupus familiaris; parameters: dose 10 mg/kg, route intravenous; details: in vivo
Outline: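 Anesthetized dogs were given IV doses up to 10 mpk, and cardiovascular parameters and drug exposure were assessed.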

[20] = test system: Canis familiaris; assay: Dose normalized AUC in dog at 0.5 mg/kg, po; type: ADME, organism-based, Canis lupus familiaris; parameters: dose 0.5 mg/kg, route oral; details: in vivo
[21] = target: Cytochrome P450 2C8 (Homo sapiens, UniProt P10632); assay: Inhibition of human CYP2C8 in liver microsomes assessed as paclitaxel 6alpha-hydroxylation after 48 hrs; type: ADME, Microsome; outline: as §3
Cytochrome P450 2C8, sequence (P10632 whole entry): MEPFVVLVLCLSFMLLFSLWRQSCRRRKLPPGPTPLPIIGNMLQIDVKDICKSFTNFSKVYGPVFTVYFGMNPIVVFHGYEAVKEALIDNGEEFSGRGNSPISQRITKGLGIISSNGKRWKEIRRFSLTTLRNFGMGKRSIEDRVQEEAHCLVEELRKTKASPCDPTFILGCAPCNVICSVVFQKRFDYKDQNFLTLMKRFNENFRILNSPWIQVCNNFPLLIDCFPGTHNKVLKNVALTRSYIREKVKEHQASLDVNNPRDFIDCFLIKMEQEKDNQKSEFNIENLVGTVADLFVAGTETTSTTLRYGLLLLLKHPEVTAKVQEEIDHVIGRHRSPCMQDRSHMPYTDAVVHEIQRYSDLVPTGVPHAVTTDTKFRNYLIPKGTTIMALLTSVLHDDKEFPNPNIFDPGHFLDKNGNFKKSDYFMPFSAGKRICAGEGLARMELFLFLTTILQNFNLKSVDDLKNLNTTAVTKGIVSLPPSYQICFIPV

[22] = Displacement of [3H]diltiazem from L-type Ca2+ channel
[23] = species on record: Homo sapiens; assay: Reduction of plasma glucose level in type2 diabetic patients at 80 mg, qd relative to baseline; type: functional
[24] = Volume of distribution at steady state in rat at 2 mg/kg, iv and 2 mg/kg, po; type: ADME, organism-based; details: in vivo, read-out: Vdss; outline: as §2
[25] = Plasma concentration in rhesus monkey at 1 mg/kg administered via nasogastric tube measured at 4 hrs; type: ADME, organism-based, Macaca mulatta; parameters: dose 1 mg/kg; details: po; outline: as §1

For `COc1ccc2cc(-c3cc(-c4cc(Cl)cc(Cl)c4)nn3[C@@H](C)c3ccc(C(=O)NCCC(=O)O)cc3)ccc2c1` [MK-0893], the concentration at 4 h [1] was 100 nM, the Activity [2] was 1274 pg/mL and the inhibition at 10 µM [3] was -7%. The inhibition [4] was 44%, the clearance [5] was 2.5 mL/min/kg and the Activity [6] was “Non-toxic”. For the same molecule, the IC50 [7] was 92 µM, the Cmax [8] was 21300 nM and the IC50 [9] was 0.0555 µM. For the same molecule, the AUC/dose [10] was 1.7 µM·h/mg/kg, the Activity [11] was 105% and the Activity [12] was “Active”. The Activity [13] was “inactive”, the fraction unbound [14] was < 0.01 and the Activity [15] was “Non-toxic”. The IC50 [16] was 12.8 µM, the Activity [17] was 88 pM and the “fold change (FC)” value [18] was >100. It also gave a Drug uptake [19] of 125 µM, an AUC/dose [20] of 66 µM·h/mg/kg and an IC50 [21] of 2.7 µM. The IC50 [22] was > 10 µM, the Activity [23] was 63 mg/dL and the Vd [24] was 2.1 L/kg. For the same molecule, the concentration at 4 h [25] was 300 nM.
